Measured values pooled from the literature.
Lines come from different studies, so protocols differ.
Target: Inhibitor of nuclear factor kappa-B kinase subunit beta (IKBKB, Homo sapiens, UniProt O14920)
Residues used in one study (O14920 1-756): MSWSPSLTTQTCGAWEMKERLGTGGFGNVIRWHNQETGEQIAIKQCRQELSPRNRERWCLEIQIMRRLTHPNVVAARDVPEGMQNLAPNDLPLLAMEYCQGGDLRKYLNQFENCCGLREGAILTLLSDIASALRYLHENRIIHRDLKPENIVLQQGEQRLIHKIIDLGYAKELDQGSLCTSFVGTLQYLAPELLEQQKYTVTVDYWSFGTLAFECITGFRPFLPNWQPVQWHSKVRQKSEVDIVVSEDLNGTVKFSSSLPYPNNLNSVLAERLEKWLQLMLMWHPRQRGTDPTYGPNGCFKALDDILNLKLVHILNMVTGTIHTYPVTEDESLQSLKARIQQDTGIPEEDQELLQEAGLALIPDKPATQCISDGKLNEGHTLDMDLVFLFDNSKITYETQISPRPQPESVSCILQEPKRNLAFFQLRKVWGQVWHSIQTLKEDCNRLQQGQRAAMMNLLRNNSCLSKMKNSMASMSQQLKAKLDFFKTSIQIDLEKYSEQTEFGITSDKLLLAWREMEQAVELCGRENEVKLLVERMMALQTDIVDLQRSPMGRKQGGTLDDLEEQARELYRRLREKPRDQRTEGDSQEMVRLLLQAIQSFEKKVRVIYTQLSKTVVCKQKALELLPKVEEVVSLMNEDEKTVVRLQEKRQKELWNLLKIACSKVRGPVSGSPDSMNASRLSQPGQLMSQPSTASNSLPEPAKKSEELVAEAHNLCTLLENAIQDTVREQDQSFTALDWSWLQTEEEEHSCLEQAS

CN(C)c1ncc(F)c(-c2cnn3ncccc23)n1  remaining binding (binding; competition with immobilised ligand; 1 µM): 80%
CCCOc1ccc([C@@H]2[C@@H](C(=O)O)[C@H](c3ccc4c(c3)OCO4)CN2CC(=O)Nc2c(CC)cccc2CC)cc1  remaining binding (cell-free assay; competition with immobilised ligand; 1 µM): 94%
C[C@@H]1CN(c2ccc3ncc(-c4ccc5[nH]nc(C6CC6)c5c4)n3n2)C[C@H](C)O1  remaining binding (binding; competition with immobilised ligand; 50 nM): 88%
CN(C)c1nccc(-c2cnc3ncccn23)n1  remaining binding (binding; competition with immobilised ligand; 1 µM): 67%
COc1cnc(Nc2cccc(S(N)(=O)=O)c2)nc1N1CCN(c2ccccc2)C(=O)C1  remaining binding (binding; competition with immobilised ligand; 1 µM): 93%
C[C@@H](c1ccc(-n2cnc3c(N)ncnc32)cc1)N1CCc2nn(C)c(Cc3ccccc3)c2C1=O  remaining binding (binding; competition with immobilised ligand; 0.1 µM): 68%
C[C@@H]1CCN(c2nccc(-c3cnn4ncccc34)n2)C1  remaining binding (binding; competition with immobilised ligand; 1 µM): 77%
FC(F)(F)Oc1cccc(-c2cnc3ccc(-c4ccncc4)nn23)c1  remaining binding (cell-free assay; competition with immobilised ligand; 5 µM): 56%
O=C(c1ccc(Nc2ncc(Cl)c(-c3ccc(Cl)s3)n2)cc1)N1CCC(N2CCCC2)CC1  remaining binding (binding; competition with immobilised ligand; 1 µM): 0.6%
CCCCN(CCCC)C(=O)CN1C[C@H](c2cc(OC)c3c(c2)OCO3)[C@@H](C(=O)O)[C@@H]1CC(C)(C)CCC  remaining binding (cell-free assay; competition with immobilised ligand; 1 µM): 81.5%
F[C@@H]1CCN(c2nccc(-c3cnn4ncccc34)n2)C1  remaining binding (binding; competition with immobilised ligand; 1 µM): 100%
Cc1c(NC(=O)c2cc(C(N)=O)nc3cc(F)ccc23)c(C(F)(F)F)nn1Cc1ccc(C(C)(C)C)cc1  remaining binding (cell-free assay; competition with immobilised ligand; 1 µM): 100%
Nc1ncc2c(n1)-c1c([nH]c3ccc(C#CC4CC4)cc13)CCCC2  remaining binding (binding; competition with immobilised ligand; 1 µM): 100%
CSc1cccnc1N1CCN(Cc2nc3ccccc3[nH]2)CC1  remaining binding (cell-free assay; competition with immobilised ligand; 1 µM): 86%
N[C@@H]1CCN(c2nccc(-c3cnn4ncccc34)n2)C1  remaining binding (binding; competition with immobilised ligand; 1 µM): 100%
CN1CCN(c2cnc3c(C4CCN(C(=O)c5ccc(OC(F)(F)F)cc5N)CC4)ncnc3c2)CC1  remaining binding (cell-free assay; competition with immobilised ligand; 1 µM): 100%
COc1ccnn2ncc(-c3ccnc(N(C)C)n3)c12  remaining binding (binding; competition with immobilised ligand; 1 µM): 98%
O=C(c1ccc(Nc2nccc(-c3cc4ccccc4s3)n2)cc1)N1CCC(N2CCCC2)CC1  remaining binding (binding; competition with immobilised ligand; 1 µM): 0.1%
CN(C)c1ncnc(-c2ccc3nc(Nc4cc(CN5CCN(C(=O)CC(F)(F)F)CC5)ccn4)[nH]c3c2)c1Cl  remaining binding (cell-free assay; competition with immobilised ligand; 1 µM): 80%
C=CC(=O)N1CCC(C(=O)NCC(=O)N2CCN(c3nc(-c4cnc(N)nc4C(F)F)nc(N4CCOCC4)n3)CC2)CC1  remaining binding (binding; competition with immobilised ligand; 1 µM): 73%
O=C(c1ccc(Nc2ncc(Cl)c(-c3cc4ccccc4s3)n2)cc1)N1CCC(N2CCCC2)CC1  remaining binding (binding; competition with immobilised ligand; 1 µM): 0.1%
O=C(O)c1cc(-c2ccc(C3CCNCC3)cc2)c2ccc(-c3ccc(C(F)(F)F)cc3)cc2c1  remaining binding (cell-free assay; competition with immobilised ligand; 1 µM): 100%
CN(c1nccc(-c2cnn3ncccc23)n1)C1CC1  remaining binding (binding; 1 µM): 100%
CCN1CCN(Cc2ccc(C(=O)Nc3ccc(C)c(Oc4ccc5c(c4)CC(=O)N5)c3)cc2C(F)(F)F)CC1  remaining binding (binding; competition with immobilised ligand; 1 µM): 100%
CN(C)CC#Cc1ccc(OCCCc2sc(N3CCc4cccc(C(=O)Nc5nc6ccccc6s5)c4C3)nc2C(=O)O)c(F)c1  remaining binding (cell-free assay; competition with immobilised ligand; 1 µM): 72%
O=C(Nc1c[nH]nc1C(=O)NC1CCNCC1)c1cc(F)cc(F)c1  remaining binding (binding; competition with immobilised ligand; 1 µM): 100%
